Data reported in ChEMBL document CHEMBL2029207, “Vascular barrier protective effects of eckol and its derivatives” (Bioorg Med Chem Lett, 2012).
Active and inactive are the calls of the source. The rule behind the calls is not given here.

Tests used:
HUVEC [1] = test: Antiinflammatory activity in HUVEC cells assessed as inhibition of LPS-induced hyperpermeability at 10 uM relative to LPS; assay type: functional; details: Homo sapiens
Method in brief: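 Primary HUVECs were stimulated with LPS at 100 ng/ml, with or without test agent. Permeability was read as albumin flux across the monolayer in a dual-chamber system, by ELISA at OD650. Percent inhibition is relative to LPS alone, with PBS as the negative control and kaempferol-3-O-sophoroside as the positive control. Values are mean ± S.D. of three experiments.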

Mus musculus [2] = species on record: Mus musculus; test: Antiinflammatory activity in mice assessed as inhibition of acetic acid-induced hyperpermeability at 10 uM relative to acetic acid
HUVEC [3] = test: Cytotoxicity against HUVEC cells assessed as decrease in cell viability up to 20 uM after 24 hrs; assay type: cell-based; details: human
Method in brief: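 HUVECs were exposed to each agent for 24 h and then assessed in cell viability assays.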

HUVEC [4] = test: Antiinflammatory activity in HUVEC cells assessed as inhibition of LPS-induced monocyte migration at 10 uM relative to LPS; assay type: functional; details: Homo sapiens
Method in brief: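 Monocyte transendothelial migration was measured across HUVECs stimulated with LPS at 100 ng/ml. The read-out was a migration index, with percent inhibition calculated against LPS alone. Controls were PBS (negative) and kaempferol-3-O-sophoroside (positive). Values are mean ± S.D. of three independent experiments.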

Mus musculus [5] = species on record: Mus musculus; test: Antiinflammatory activity in mouse assessed as inhibition of CMC-Na-induced leukocyte migration into peritoneal cavity at 10 uM relative to CMC-Na; assay type: functional
Method in brief: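 Mice received 1.0% CMC–Na to induce leukocyte migration, with or without test agent. Leukocytes recovered from the peritoneal cavity were counted (×10^6). Percent inhibition is relative to CMC–Na alone, with PBS and kaempferol-3-O-sophoroside as controls. Values are mean ± S.D. of three experiments.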

HUVEC [6] = test: Antiinflammatory activity in HUVEC cells assessed as inhibition of […]-induced monocyte binding to endothelial cells at 10 uM relative to control; details: Homo sapiens

| Compound | inhibition at 10 µM (HUVEC [1]) [%] | inhibition at 10 µM (Mus musculus [2]) [%] | Activity (HUVEC [3]) | inhibition at 10 µM (HUVEC [4]) [%] | inhibition (INH) (Mus musculus [5]) [%] | inhibition (HUVEC [6]) |
| --- | --- | --- | --- | --- | --- | --- |
| CC(=O)Oc1cc(OC(C)=O)cc(Oc2c(OC(C)=O)cc(OC(C)=O)c3c2Oc2c(OC(C)=O)cc(Oc4c(OC(C)=O)cc(Oc5c(OC(C)=O)cc(OC(C)=O)c6c5Oc5c(OC(C)=O)cc(OC(C)=O)cc5O6)cc4OC(C)=O)cc2O3)c1 | 49.5 | 59.5 | Non-toxic | 50.3 | 56.7 |  |
| COc1cc(OC)cc(Oc2c(OC)cc(OC)c3c2Oc2c(OC)cc(Oc4c(OC)cc(Oc5c(OC)cc(OC)c6c5Oc5c(OC)cc(OC)cc5O6)cc4OC)cc2O3)c1 | 33 | 34.7 | Non-toxic | 37.6 | 32.4 |  |
| Oc1cc(O)cc(Oc2c(O)cc(O)c3c2Oc2c(O)cc(O)cc2O3)c1 [ECKOL] | 56.5 | 52 | Non-toxic | 59.6 | 61.7 | Active |
| Oc1cc(O)cc(Oc2c(O)cc(O)c3c2Oc2c(O)cc(Oc4c(O)cc(Oc5c(O)cc(O)c6c5Oc5c(O)cc(O)cc5O6)cc4O)cc2O3)c1 [DIECKOL] | 74.9 | 74.4 | Non-toxic | 71.3 | 69.9 |  |
| O=c1c(O[C@@H]2O[C@H](CO)[C@@H](O)[C@H](O)[C@H]2O[C@@H]2O[C@H](CO)[C@@H](O)[C@H](O)[C@H]2O)c(-c2ccc(O)cc2)oc2cc(O)cc(O)c12 | 76.6 | 73.9 |  | 69.5 | 69.6 |  |
